# Assay results of several laboratories.
# Compare with care: the assays were run in different laboratories. pIC50: −log10 of the molar value.
# Organism: Escherichia coli
Compound,read-out,technique,strain,tested at,time,endpoint,result
O=C(N[C@H](CO)[C@H](O)c1ccc([N+](=O)[O-])cc1)C(Cl)Cl,microbial growth,,ATCC35218,,,MIC90,0.98 µg/mL
CC1(C)S[C@@H]2[C@H](NC(=O)[C@H](N)c3ccccc3)C(=O)N2[C@H]1C(=O)O,microbial growth,disc diffusion,,50 µg/disc,,inhibition zone,21 mm
C=CCCCCCCCCCCCC(O)CC(O)CO (centres unmarked),microbial growth,broth dilution,ATCC35218,,,IC50,> 200 µg/mL
COc1cc(C=CC(=O)CC(c2ccc(N(C)C)cc2)n2ccnc2)ccc1O (centres unmarked),microbial growth,disc diffusion,ATCC25922,250 µg/mL,,inhibition zone,8 mm
COc1c(C)c(OS(=O)(=O)c2ccc3ccccc3c2)c(C)c(OS(=O)(=O)c2ccc3ccccc3c2)c1C(=O)/C=C/c1ccccc1,microbial killing,broth dilution,ATCC25922,,,MBC,> 5000 µg/mL
O=[N+]([O-])c1ccc(-n2cc(COc3cccc4cccnc34)nn2)cc1,microbial growth,broth dilution,ATCC25922,,,IC50,664 µg/mL
O=C(Sc1cccccc1=O)c1ccccc1C(F)(F)F,microbial growth,broth dilution,ATCC35218,,,MIC80,19.8 µM
Cc1ccc(-n2cc(COc3cccc4cccnc34)nn2)cc1,microbial growth,broth dilution,ATCC25922,,,IC50,176 µg/mL
CC1(C)SC2C(NC(=O)C(NC(=O)C3=C(O)C4CCCN4C3=O)c3ccccc3)C(=O)N2C1C(=O)O (centres unmarked),microbial growth,well diffusion,BW25113,200 µM,,inhibition zone,11 mm
O=C(O)c1cn(C2CC2)c2cc(N3CCNCC3)c(F)cc2c1=O,microbial growth,disc diffusion,,100 µg/mL,24 h,inhibition zone,17 mm
Cc1ccc(C(C)C)cc1OCc1cn(-c2ccc(S(N)(=O)=O)cc2)nn1,microbial growth,broth dilution,ATCC25922,,,IC50,289 µg/mL
CC1(C)S[C@@H]2[C@H](NC(=O)[C@H](N)c3ccccc3)C(=O)N2[C@H]1C(=O)O,microbial growth,broth dilution,ATCC25922,,,MIC,4 µg/mL
O=c1cccccc1Sc1cccccc1=O,microbial growth,broth dilution,ATCC35218,,,MIC80,13.2 µM
COc1c(C)c(O)c(C)c(O)c1C(=O)/C=C/c1ccccc1,microbial killing,broth dilution,ATCC25922,,,MBC,> 5000 µg/mL
O=C(N/N=C/c1ccc([N+](=O)[O-])o1)c1ccc(O)cc1,microbial growth,,ATCC25922,,,MIC90,0.49 µg/mL
COc1c(C)c(OC(C)=O)c(C)c(O)c1C(=O)/C=C/c1ccccc1,microbial killing,broth dilution,ATCC25922,,,MBC,> 5000 µg/mL
Cc1ccc(C(C)C)cc1O,microbial growth,broth dilution,ATCC25922,,,IC50,96.2 µg/mL
Cc1c(NC(=O)CC2=NC(=O)CS2)c(=O)n(-c2ccccc2)n1C,microbial killing,broth dilution,,,,MBC,0.5 µg/mL
O=C(Cc1ccccc1)Sc1cccccc1=O,microbial growth,broth dilution,ATCC35218,,,MIC80,19.8 µM
N=C(N)c1ccccc1OCc1ccc(COc2ccccc2C(=N)N)cc1,microbial growth,,BW25113,,,MIC,> 200 µg/mL
COc1c(N2C[C@@H]3CCCN[C@@H]3C2)c(F)cc2c(=O)c(C(=O)O)cn(C3CC3)c12,microbial growth,,ATCC35218,,,MIC90,0.06 µg/mL
Cc1sc(C)c(-c2ccc(O)c(O)c2)c1Br,microbial growth,,AS19,,10 h,pIC50,4.97
CC1(C)S[C@@H]2[C@H](NC(=O)C(C(=O)O)c3ccccc3)C(=O)N2[C@H]1C(=O)O (some centres unmarked),microbial growth,well diffusion,BW25113,200 µM,,inhibition zone,15 mm
CCCCCCCC(=O)Oc1c(C)c(O)c(C(=O)/C=C/c2ccccc2)c(OC)c1C,microbial killing,broth dilution,ATCC25922,,,MBC,> 5000 µg/mL
C[C@H]1NCc2cc(-c3ccc4c(=O)c(C(=O)O)cn(C5CC5)c4c3OC(F)F)ccc21,microbial growth,broth dilution,,,,MIC50,≤ 0.03 µg/mL
Cc1ccc(C(C)C)cc1OCc1cn(-c2ccc(Cl)cc2)nn1,microbial growth,broth dilution,ATCC25922,,,IC50,655 µg/mL
O=C(Sc1cccccc1=O)c1cccc(C(F)(F)F)c1,microbial growth,broth dilution,ATCC35218,,,MIC80,19.8 µM
CC1(C)S[C@@H]2[C@H](NC(=O)[C@H](N)c3ccccc3)C(=O)N2[C@H]1C(=O)O,microbial growth,well diffusion,BW25113,200 µM,,inhibition zone,14 mm
COc1cc(C=CC(=O)CC(c2ccc([N+](=O)[O-])cc2)n2ccnc2)ccc1O (centres unmarked),microbial growth,disc diffusion,ATCC25922,250 µg/mL,,inhibition zone,7.67 mm
CCCCCCCCCCCC(=O)Oc1c(C)c(O)c(C(=O)/C=C/c2ccccc2)c(OC)c1C,microbial killing,broth dilution,ATCC25922,,,MBC,> 5000 µg/mL
Cc1ccc(S(=O)(=O)Oc2cc(C(C)C)ccc2C)cc1,microbial growth,broth dilution,ATCC25922,,,IC50,317 µg/mL
C#CCCCCCCCCCCCC(O)CC(O)CO (centres unmarked),microbial growth,broth dilution,ATCC35218,,,IC50,> 200 µg/mL
COc1c(C)c(OC(C)=O)c(C)c(OC(C)=O)c1C(=O)/C=C/c1ccccc1,microbial killing,broth dilution,ATCC25922,,,MBC,> 5000 µg/mL
CCCc1ccsc1-c1ccc(O)c(O)c1,microbial growth,,AS19,,10 h,pIC50,4.81
COc1c(C)c(OS(=O)(=O)c2ccc3ccccc3c2)c(C)c(O)c1C(=O)/C=C/c1ccccc1,microbial killing,broth dilution,ATCC25922,,,MBC,> 5000 µg/mL
COc1cc(C=Cc2cc(-c3ccc(N(C)C)cc3)nc(O)n2)ccc1O,microbial growth,disc diffusion,ATCC25922,500 µg/mL,,inhibition zone,11 mm
CN1CC(O)=C(C(=O)NC(C(=O)NC2C(=O)N3C2SC(C)(C)C3C(=O)O)c2ccccc2)C1=O (centres unmarked),microbial growth,well diffusion,BW25113,200 µM,,inhibition zone,10.5 mm
Cc1ccc(C(C)C)cc1OCc1cn(-c2ccccc2)nn1,microbial growth,broth dilution,ATCC25922,,,IC50,249 µg/mL
COc1cc(C=Cc2cc(-c3ccccc3)nc(O)n2)ccc1O,microbial growth,disc diffusion,ATCC25922,250 µg/mL,,inhibition zone,6 mm
NS(=O)(=O)c1ccc(-n2cc(COc3cccc4cccnc34)nn2)cc1,microbial growth,broth dilution,ATCC25922,,,IC50,880 µg/mL
Fc1ccc(-c2nc3ccccc3[nH]2)cc1,microbial growth,broth dilution,ATCC25922,,,MIC,256 µg/mL
